Bioassay records as filed in PubChem BioAssay.
RAM network inh: yeast RAM network inhibition; S. cerevisiae dse1pr::URA3 reporter, 5-FOA growth OD615, 2 d; analog-sensitive cbk1-as2 kinase mutant strain; inhibition, % at 50 µM; actives 1.8% (n = 190,000); AID 868;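 active = inhibition above a set limit, 3 SD over mean compound inhibition, cut at about 8.4% in these data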;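 also: inhibition rescues growth on 5-FOA so higher OD means more RAM inhibition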
NCF1 inh: inhibitors of human p47phox binding. p47phox/p22phox peptide binding, fluorescence polarization, 2 h. inhibition, % at 24.7 µM. actives 0.53% (n = 220,000);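 active = inhibition above about 30%, limit read from the data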
Target sequence (P14598 whole entry, looked up): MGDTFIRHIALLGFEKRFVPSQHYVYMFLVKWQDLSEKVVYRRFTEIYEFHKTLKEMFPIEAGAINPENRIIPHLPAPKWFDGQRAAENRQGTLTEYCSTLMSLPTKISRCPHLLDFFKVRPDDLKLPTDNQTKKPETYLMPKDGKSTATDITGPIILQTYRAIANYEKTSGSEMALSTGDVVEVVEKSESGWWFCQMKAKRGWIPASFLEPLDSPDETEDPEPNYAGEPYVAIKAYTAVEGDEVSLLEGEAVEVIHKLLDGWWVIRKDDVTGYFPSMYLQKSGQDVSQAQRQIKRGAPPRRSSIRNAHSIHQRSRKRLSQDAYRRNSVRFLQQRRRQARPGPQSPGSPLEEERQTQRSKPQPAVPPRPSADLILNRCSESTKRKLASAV
p-CIP stab down: p/CIP protein destabilization. Q05BA5. F442A p/CIP-EGFP cells, EGFP fluorescence, 16 h. decrease of EGFP signal, % at 10 µM. actives 0.01% (n = 290,000). AID 1984;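 active = EGFP signal decrease of at least 30% at 10 µM or well 3 SD below plate mean, unless failing retest; inactive = the rest, including hits failing retest or dose response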
Dynein cargo inh: blocks dynein driven cargo transport along microtubules | AID 1381 | 3617.4 mouse cells, GR-EGFP nuclear translocation imaging; test concentration mostly 20 µM; stimulated with dexamethasone, 1 µM; hits give low values | actives 0.47% (n = 220,000) | z-score, hits read low;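 active = plate z-score of nuclear minus cytoplasmic receptor signal below a set negative limit, without overly bright fluorescence or cell loss, cut at about -3.5 in these data, passing the limit was not always enough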;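 also: z-score of nuclear minus cytoplasmic ring GR-EGFP intensity difference per well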
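Buffer or medium: tet-free, stripped-serum medium; Also added: dexamethasone, 1.0 µM final; Technique: high-content fluorescence imaging after fixation; Times: 48 h induction, 1 h compound, 30 min dex at 37 °C; Read-out: per-cell GR-EGFP intensity, nucleus versus surrounding cytoplasmic ring, well-averaged.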
Numbers stand for hits; 0 = inactive; - = no result given; ! = not active in a repeat. Only some compounds are listed: those with a hit (about 1.9% of all), similar ones and a draw of the others.

SMILES	RAM network inh	NCF1 inh	p-CIP stab down	Dynein cargo inh
COc1cc(C2Nc3ccccc3C(=O)N2c2ccc3c(c2)OCCO3)ccc1OCC(C)C (stereo not drawn)	0	0	0	0
Cc1nnc(SC(C)C(=O)Nc2ccc(S(=O)(=O)N3CCCCCC3)cc2)s1 (stereo not drawn)	9.2	0	0	0
COc1ccc(OC)c(C(=O)CSc2nnc(-c3ccc(OC)c(OC)c3)o2)c1	10	0	0	0
COC(=O)c1ccc(CN(C)S(=O)(=O)c2cccs2)cc1	-	-	0	-
COc1ccccc1N=Nc1nc(-c2ccccc2)c(-c2ccccc2)[nH]1	0	119	0	0
CCc1cc2c(SCc3ccc(C(=O)OC)o3)ncnc2s1	-	-	0	-
COc1cc(C=C2C(=O)c3ccccc3C2=O)ccc1O	-	0	0	0
COc1ccc(CN2CC(C(=O)NCCCN3CCCC(C)C3)CC2=O)cc1 (stereo not drawn)	-	-	0	-
CCN1CCN(CCNC(=O)c2ccc(/C=C3/Sc4ccccc4N(Cc4cccc(Cl)c4)C3=O)cc2)CC1	0	72	0	0
Cc1cc(NC(=O)COC(=O)C2CC(=O)N(c3ccccc3Cl)C2)no1 (stereo not drawn)	-	-	0	-
CCc1cc2c(SCC(=O)c3ccc(C)cc3)ncnc2s1	9.9	0	0	0
COc1ccc(-n2nnnc2S(=O)(=O)CC(=O)N2CCCCC2)cc1	0	0	0	-3.89
O=C(Nc1ccc2nc(-c3ccccn3)[nH]c2c1)C1CCCCC1	0	40	0	0
CCOC(=O)c1c(CSC(=N)N)n(-c2ccc(C)cc2)c2cc(Br)c(OC(C)=O)cc12	11.0	37.4	0	0
COc1ccc(/C=C/C(=O)C(C(N)=O)=C2SCCS2)cc1	0	0	0	0
CC(C)c1csc(CN2CCC(n3nccc3NC(=O)Cc3ccccc3)CC2)n1	-	-	0	-
COc1ccc(-c2cc(C(=O)Nc3nc4c(C)cccc4s3)c3ccccc3n2)cc1OC	8.6	0	0	0
CC(C)c1ccc(OC(=O)NCCO)cc1	0	41	0	0
CC(C)N1CC2=C(OC(N)=C(C#N)C2c2cccnc2)/C(=C/c2cccnc2)C1 (stereo not drawn)	0	77.1	0	0
CCOC(=O)C1=C(C)N(c2ccc(C)c(C)c2)C(=O)/C1=C\c1ccco1	11	0	0	0
COc1ccc(CNC(=O)COC(=O)Cc2ccc(Cl)cc2Cl)cc1	11	0	0	0
O=S(=O)(c1ccccc1)N(Cc1nc(-c2ccccc2)no1)C1CCCCC1	9.2	0	0	0
O=C(Nc1ccc(Cl)cc1)NC1CCCCC1Cc1ccco1 (stereo not drawn)	0	0	0	0
O=C(NCc1ccco1)C(c1cccs1)N(Cc1ccccc1)C(=O)Cn1nnc2ccccc21 (stereo not drawn)	0	0	0	0
COc1ccc(NC(=O)NC2CCCc3ccccc32)c(OC)c1 (stereo not drawn)	-	-	0	-
SMILES	RAM network inh	NCF1 inh	p-CIP stab down	Dynein cargo inh
CN(C)c1ccnc2sc3c(NCC(O)CO)ncnc3c12 (stereo not drawn)	0	0	0	0
C=C(C)c1cccc(C(C)(C)NC(=O)NNC(=O)c2ccccc2O)c1	-	-	0	-
CCOC(=O)C1CCN(C(=O)Nc2ccc(OCc3ccccc3)cc2)CC1	-	44	0	0
CC1=CC(=C(C#N)c2nc3ccccc3s2)C=C(C)N1c1ccc(F)cc1	0	0	0	0
COc1ccc(C(=O)OCCOc2ccccc2C(C)=O)c(O)c1	11.3	0	0	0
Cc1ccc([N+](=O)[O-])cc1NC(=O)C(Sc1ccccc1)c1ccccc1 (stereo not drawn)	9.1	0	0	0
S=C(c1ccc(-c2cc(Cl)ccc2Cl)o1)N1CCOCC1	0	0	0	0
COc1ccc(/C=N/NC(=O)CSc2nnc(CCCc3ccc(OC)c(C)c3)o2)cc1	10	0	0	0
Cc1ccc2c(c1)/C(=N/OS(=O)(=O)c1ccccc1)CCS2	-	-	-	0
Cc1ccc(C)c2c1cc(C)c1nnc(SCC(=O)c3cccs3)n12	11	0	0	0
COc1ccc(-n2nnnc2S(=O)(=O)Cc2ccc(C(=O)O)cc2)cc1	0	0	0	0
COc1ccc(NC(=O)Nc2cccc(Cl)c2Cl)c(OC)n1	-	0	0	0
O=C(/C=C/c1ccc(O)c(O)c1)c1ccc(S(=O)(=O)N2CCCCCC2)cc1	9.4	0	0	0
CC(C)(C)c1ccc(-n2nc(C#N)c(Cl)cc2=O)cc1	0	0	0	0
CC(C)Oc1ccc(CNC(=O)C2CCCN(S(=O)(=O)N3CCOCC3)C2)cc1 (stereo not drawn)	-	-	0	-
O=C(NCc1ccco1)C(c1ccco1)N(Cc1cccs1)C(=O)Cn1nnc2ccccc21 (stereo not drawn)	9.5	0	0	0
Cc1cc(S(=O)(=O)N(Cc2ccccc2)Cc2ccc(N(C)C)cc2)ccc1-n1cnnn1	0	0	0	0
COC(=O)c1onc(-c2c(Cl)cccc2Cl)c1C(=O)OC	-	47	0	0
c1ccc2[nH]c(-c3ccncc3)nc2c1	0	30.3!	0	0
O=C(O)c1ccccc1C(=O)Nc1ccc(Br)c2cccnc12	0	0	0	0
CCCN1C(=O)/C(=C\C=C2/Sc3ccccc3N2CCO)SC1=S	0	0	0	0
COc1ccc(CC(=O)OCC(=O)NCc2ccc(Cl)cc2)cc1	0	0	0	0
COCCNC(=S)N1CCc2cc(OC)c(OC)cc2C1COc1ccc(F)cc1 (stereo not drawn)	8.8	0	0	0
O=c1c(Br)c(N2CCCC2)cnn1-c1ccccc1	0	0	0	0
COc1ccc(CN(CC(=O)NC2CCCC2)C(=O)c2csnn2)cc1	-	-	0	-
SMILES	RAM network inh	NCF1 inh	p-CIP stab down	Dynein cargo inh
Cc1cc(C(=O)c2ccc(Cl)cc2)c(NC(=O)CCl)s1	0	0	0	0
O=C(Cc1ccc(F)cc1)N(c1ccc(F)cc1)C1C=CS(=O)(=O)C1 (stereo not drawn)	0	35	0	0
Cc1ccc2cc(CCNS(=O)(=O)c3ccc(F)cc3)c(=O)[nH]c2c1C	8.5	0	0	0
Cc1ccc(N(CC(=O)NC2CCCCC2C)S(=O)(=O)c2c(C)noc2C)cc1 (stereo not drawn)	-	-	0	-
Cc1ccccc1N1C(=O)c2sc3nc4c(c(=O)n3c2C1=O)CCC4	0	69	0	0
Clc1ccc(N=c2ssnc2Cl)cc1	0	0	0	-4.34
Cc1cccc2c1N(CCCOc1ccc(C(C)(C)C)cc1)C(=O)C2=O	10.8	0	0	0
COc1cc(S(=O)(=O)N(Cc2cccnc2)Cc2ccco2)ccc1-n1cnnn1	0	0	0	0
CCOc1cc(C(=O)N(C)Cc2cc3ccccc3[nH]c2=O)cc(OCC)c1OCC	8.8	0	0	0
COc1cc(/C=C2\SC(=O)N(CCN)C2=O)ccc1OS(=O)(=O)c1cc(C)ccc1C	8.5	72.2	0	0
O=C(COc1ccc(Br)cc1)Nc1ccc(-c2nnc(-c3ccco3)o2)cc1	0	0	0	0
Cc1nn(-c2ccccc2)c(C)c1NC(=O)COc1ccc(Br)cc1Cl	0	0	0	0
COC(=O)c1c(-c2c(Cl)cccc2Cl)noc1NC(=O)N(C)C	-	0	0	0
Cc1ncc(CO)c(/C=N/NC(=O)c2cc3c(s2)CCCC3)c1O	0	0	0	0
COc1cc(-n2c(N)c(C(=O)NCc3ccco3)c3nc4ccccc4nc32)cc(OC)c1OC	11	0	0	0
